Reference: PMC8108540 (Arteriosclerosis, thrombosis, and vascular biology, 2020)
Each block holds one compound with its values, some of them ahead of it. Where a SMILES comes first, the peptide text is derived from it. The star is where a group is joined. Palmitoyl = CCCCCCCCCCCCCCCC(=O)*

Experiments:
GPR31 [1] = molecular target: T1, GPR31 (Homo sapiens, UniProt O00270); test: Cre-luciferase activation assay in GPR31-transfected CHO cells; assay type: cell-based; details: 6 hours
Outline: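 CHO cells cotransfected by lipofection with Cre-luciferase and GPR31 plasmids, 8 μg each. Cells plated and treated 6 h with 10 μM forskolin with or without 300 nmol/L 12(S)-HETE. Cells then lysed and luciferase activity read as relative light units.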
Target sequence in this assay (O00270 whole entry, species assumed): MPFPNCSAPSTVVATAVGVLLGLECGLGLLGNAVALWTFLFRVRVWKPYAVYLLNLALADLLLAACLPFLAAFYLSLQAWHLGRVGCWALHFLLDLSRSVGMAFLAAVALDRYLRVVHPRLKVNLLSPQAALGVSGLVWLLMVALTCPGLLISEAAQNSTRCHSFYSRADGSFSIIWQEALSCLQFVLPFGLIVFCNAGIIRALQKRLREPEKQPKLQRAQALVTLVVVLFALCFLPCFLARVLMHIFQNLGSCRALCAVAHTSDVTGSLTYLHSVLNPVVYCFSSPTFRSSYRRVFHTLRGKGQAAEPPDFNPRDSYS

GPR31 [2] = molecular target: T1, GPR31; test: 12; assay type: cell-based; details: 10 and 20 μM 12(S)-HETE, fura-2-labeled GPR31/CHO cells
Outline: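 Human GPR31 transiently transfected into CHO cells. Cells labelled with fura-2 and challenged with 12(S)-HETE; Ca2+ flux followed over time.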
Target sequence in this assay (O00270 whole entry, species assumed): as above

human platelets [3] = test: Platelet aggregation by 12; assay type: cell-based; details: 5, 10 and 20 μmol/L 12(S)-HETE, human PRP
p38 MAPK phosphorylation = test: Immunoblot of 12; assay type: cell-based, human
Outline: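 Gel-purified human platelets incubated in an aggregometer at 37 °C with 12(S)-HETE, with or without 1 or 3 μM test compound, for various times. Solubilised in SDS-PAGE sample buffer and run on 10% SDS-PAGE at equal protein. Immunoblotted for phospho-p38 (Thr180/Tyr182).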

human platelets [4] = test: 12; assay type: cell-based; details: 10 μM 12(S)-HETE, fura-2-labeled human platelets
Outline: (§1)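 Gel-purified platelets loaded with 2.5 μM fura-2/AM, 30 min at 37 °C. Emission recorded at 510 nm with dual excitation at 340/380 nm. For line 6, platelets preincubated with test compound or vehicle before AYPGKF.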

GPR31 [5] = molecular target: T1, GPR31; test: 12; assay type: cell-based; details: 100 nmol/L 12(S)-HETE, human platelets, signal at 15 to 120 minutes
Outline: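 Gel-purified human platelets pretreated with test compound at graded levels, then activated with 12(S)-HETE. Lysis on ice for 10 min in Tris-HCl pH 7.5 buffer with NP-40, DTT and protease inhibitors, then cleared at 14 000 g. Rap1-GTP pulled down with RalGDS-RBD agarose, 60 min at 4 °C. Detected by 15% SDS-PAGE and anti-Rap1 immunoblot; lysate aliquots used for total Rap1. IC50 from dose response.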
Target sequence in this assay (O00270 whole entry): as the sequence (O00270 whole entry, species assumed) above

RASA3 = test: Thrombin-induced RASA3 membrane localization in human platelets; assay type: cell-based; details: GPR310 1 μM, AZD1283 10 μM, dual, or LY294002 10 μM, 3 nmol/L thrombin
Rap1 [6] = test: Thrombin-induced Rap1 activation in human platelets; assay type: cell-based; details: GPR310 3 μM, AZD1283 10 μM or dual; 3 nmol/L thrombin, 15 min, gel-purified platelets
platelet-rich plasma = test: Thrombin-induced clot retraction in PRP; assay type: cell-based, human; details: 10 or 30 μM inhibitor, 3 nmol/L thrombin, RT, 15 minutes to 4 hours
Outline: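 Citrated platelet-rich plasma adjusted to […] and diluted in PBS with red blood cells in glass tubes. CaCl2 added to a final 0.5 mmol/L. Pretreated with 10 or 30 μM test compound, P2Y12 inhibitor or vehicle. Clotting started with 3 or 10 nmol/L thrombin at room temperature. Clots photographed at 0, 5, 10, 15 and 30 min and at 1, 2 and 4 h.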

mouse platelets [7] = test: Ex vivo platelet aggregation after sc dosing; assay type: in vivo; details: mice, 10 mg/kg sc, 4 h; AYPGKF 100 μmol/L or thrombin 10 nmol/L
PAR1 [8] = test: PAR1; assay type: cell-based, human
PAR1 [9] = molecular target: T2, PAR1 (Homo sapiens, UniProt P25116); test: Calcium flux in HEK293 recombinant system, SFLLRN; assay type: cell-based; details: GPR310 6 μM, 100 μM SFLLRN
T2 sequence (P25116 22-425): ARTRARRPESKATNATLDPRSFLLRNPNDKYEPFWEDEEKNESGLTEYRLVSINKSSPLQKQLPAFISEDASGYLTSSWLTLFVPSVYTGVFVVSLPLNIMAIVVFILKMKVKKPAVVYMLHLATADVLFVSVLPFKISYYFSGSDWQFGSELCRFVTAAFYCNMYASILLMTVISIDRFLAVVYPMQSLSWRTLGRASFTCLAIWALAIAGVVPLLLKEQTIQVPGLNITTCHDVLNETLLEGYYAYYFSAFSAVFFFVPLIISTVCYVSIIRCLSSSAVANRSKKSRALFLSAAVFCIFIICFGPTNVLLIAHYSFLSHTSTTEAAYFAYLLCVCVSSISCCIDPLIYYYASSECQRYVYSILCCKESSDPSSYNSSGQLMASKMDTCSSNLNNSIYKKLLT

Tail bleeding time = assay type: in vivo, mouse; details: mice, 4 hours after 5 and 10 mg/kg sc, n=10
Outline: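 Mice anaesthetised 4 h after subcutaneous test compound or vehicle and kept on a 37 °C homeothermic blanket. Tail transected 5 mm from the tip and immersed at once in 37 °C saline. Time to cessation recorded; cessation counted only once bleeding had stopped for 1 min.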

PAR2 = molecular target: T3, PAR2 (Homo sapiens, UniProt P55085); test: Calcium flux, recombinant PAR2, SLIGRL; assay type: cell-based; details: GPR310 6 μM; 100 μM SLIGRL
T3 sequence (P55085 26-397): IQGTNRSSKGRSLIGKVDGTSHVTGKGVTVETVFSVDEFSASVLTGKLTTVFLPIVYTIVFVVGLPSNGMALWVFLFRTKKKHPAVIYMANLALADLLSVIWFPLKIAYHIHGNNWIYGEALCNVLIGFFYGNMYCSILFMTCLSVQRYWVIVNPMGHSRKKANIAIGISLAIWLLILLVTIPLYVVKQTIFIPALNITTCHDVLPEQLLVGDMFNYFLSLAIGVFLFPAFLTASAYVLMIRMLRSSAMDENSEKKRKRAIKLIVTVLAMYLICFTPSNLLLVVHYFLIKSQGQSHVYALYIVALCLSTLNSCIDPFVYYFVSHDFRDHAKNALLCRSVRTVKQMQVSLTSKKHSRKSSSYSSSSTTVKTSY

pAKT, pERK = test: Immunoblot of thrombin-induced Akt and ERK phosphorylation in human platelets; assay type: cell-based; details: 1 μM GPR310, 3 nmol/L thrombin, 15 min
Outline: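 Gel-purified human platelets pretreated with or without 1 μM test compound, then stimulated with 3 nmol/L thrombin for 15 min. Equal protein resolved on 10% SDS-PAGE and immunoblotted for phospho-AKT and phospho-ERK, with β-actin as loading control.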

PAR4 [10] = test: AYPGKF-mediated calcium flux in human platelets; assay type: cell-based; details: 3 μM GPR310, 160 μM AYPGKF, fura-2-labeled human platelets
Outline: as §1

[11] = Pharmacokinetics of sc injected pepducin in mouse plasma; assay type: in vivo; details: CD-1, mouse, 10 mg/kg
Outline: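 CD-1 mice given 10 mg/kg test compound subcutaneously in 10% DMSO. Vena cava blood drawn into heparin at 5, 15 and 30 min and 1, 4, 5, 14 and 24 h. Pepducin extracted from plasma and quantified by LC-MS to obtain peak level and terminal elimination.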

mouse platelets [12] = test: AYPGKF-induced aggregation and ATP release in mouse PRP; assay type: cell-based; details: 30 μM GPR310 spiked, 100 μM AYPGKF
Outline: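 Mouse platelet-rich plasma spiked with test compound, then stimulated with 100 μM AYPGKF. Run at 37 °C with stirring at 900 rpm in a lumi-aggregometer. Aggregation and dense-granule ATP release recorded together; ATP detected with luciferin/luciferase reagent and calibrated against an ATP standard.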

Rap1 [13] = test: AYPGKF; assay type: cell-based; details: human platelets, peak shifted from 5 to 15 minutes
IL-8 receptor CXCR1/2 = test: Calcium flux in human neutrophils, IL-8; assay type: cell-based; details: GPR310 6 μM, 50 nmol/L IL-8
CXCR4 = CXCR4 (Homo sapiens, UniProt P61073); test: Calcium flux in human neutrophils, SDF1α; assay type: cell-based; details: GPR310 6 μM, 100 nmol/L SDF1α
ADP receptors = test: Calcium flux, ADP; assay type: cell-based, human; details: GPR310 6 μM; 20 μM ADP
human platelets [14] = test: Collagen-mediated human platelet aggregation; assay type: cell-based; details: 10 μg/mL collagen; 3 μmol/L GPR310 or 30 μmol/L ML355; P<0.001
PAR4 [15] = test: PAR4; assay type: cell-based, human; details: 30 μmol/L ML355, 2 min preincubation, 160 μmol/L AYPGKF, aggregation at 15 min

CXCR4, sequence (P61073 whole entry): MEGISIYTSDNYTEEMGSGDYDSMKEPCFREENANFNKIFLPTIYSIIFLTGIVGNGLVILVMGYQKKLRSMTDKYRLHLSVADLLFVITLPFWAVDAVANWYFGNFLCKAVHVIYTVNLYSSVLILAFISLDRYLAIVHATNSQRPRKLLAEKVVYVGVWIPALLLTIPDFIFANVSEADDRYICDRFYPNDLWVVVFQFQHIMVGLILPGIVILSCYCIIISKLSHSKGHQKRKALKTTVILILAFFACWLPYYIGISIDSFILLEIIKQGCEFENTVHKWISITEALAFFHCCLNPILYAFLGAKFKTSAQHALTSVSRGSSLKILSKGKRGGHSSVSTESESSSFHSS

SMILES: CCCCC/C=C\C[C@H](O)/C=C/C=C\C/C=C\CCCC(=O)O [12(S)-HETE]
inhibition of AC (adenylyl cyclase) activity (GPR31 [1]; 300 nmol/L 12(S)-HETE with 10 μM forskolin, not observed in Cre-luci controls): significant inhibition
calcium mobilization (GPR31 [2]): low but detectable calcium transients
activation of platelet aggregation (human platelets [3]): failed to effectively activate platelet aggregation
p38 MAPK phosphorylation activation (p38 MAPK phosphorylation; 100 nmol/L 12(S)-HETE, 15 minutes, human platelets): rapidly (15 minutes) activated
calcium flux (human platelets [4]): negligible
Rap1-GTP activation (GPR31 [5]): strongly activated

SMILES: CCOC(=O)c1cc(C#N)c(N2CCC(C(=O)NS(=O)(=O)Cc3ccccc3)CC2)nc1C [AZD1283, reference compound]
suppression of thrombin-induced RASA3 appearance in plasma membrane (RASA3): complete suppression
inhibition of thrombin-induced Rap1 activation (Rap1 [6]): partially suppressed
clot retraction time vs vehicle (platelet-rich plasma): longer clot retraction times

SMILES: CCCCCCCCCCCCCCCC(=O)N[C@@H](CCCNC(=N)N)C(=O)N[C@@H](C)C(=O)N[C@@H](CC(C)C)C(=O)N[C@@H](CCC(N)=O)C(=O)N[C@@H](CCCCN)C(=O)N[C@@H](CCCNC(=N)N)C(=O)N[C@@H](CC(C)C)C(=O)N[C@@H](CCCNC(=N)N)C(=O)N[C@@H](CCC(=O)O)C(=O)N1CCC[C@H]1C(=O)N[C@@H](CCC(=O)O)C(=O)N[C@@H](CCCCN)C(=O)N[C@@H](CCC(N)=O)C(=O)N1CCC[C@H]1C(=O)N[C@@H](CCCCN)C(=O)N[C@@H](CC(C)C)C(=O)N[C@@H](CCC(N)=O)C(=O)N[C@@H](CCCNC(=N)N)C(=O)N[C@@H](C)C(=O)N[C@@H](CCC(N)=O)C(=O)N[C@@H](C)C(N)=O [GPR310] (Palmitoyl-RALQKRLREPEKQPKLQRAQA-NH2; C-terminus assumed)
ex vivo antiplatelet effect at high agonist concentration (mouse platelets [7]): reversed
inhibition of PAR1-mediated platelet aggregation (PAR1 [8]; 10 μmol/L GPR310, 3 μM SFLLRN, gel-purified human platelets): significant inhibition
inhibition of PAR1-mediated platelet aggregation (PAR1 [8]; 10 μmol/L GPR310, 10 μmol/L SFLLRN, gel-purified human platelets): no significant effect
inhibition of PAR1 calcium flux (PAR1 [9]): minimal inhibition
tail bleeding time vs vehicle control (Tail bleeding time): no difference
suppression of thrombin-induced RASA3 appearance in plasma membrane (RASA3): complete suppression
inhibition of thrombin-induced Rap1 activation (Rap1 [6]): partially suppressed
inhibition of recombinant PAR2 calcium flux (PAR2): no detected inhibition
inhibition of thrombin-induced Akt phosphorylation (pAKT, pERK): attenuated
inhibition of thrombin-mediated ERK activation (pAKT, pERK): inhibited
suppression of AYPGKF-mediated Ca2+ response (PAR4 [10]): 80%
inhibition of 12(S)-HETE-induced p38 MAPK phosphorylation (p38 MAPK phosphorylation; 1 to 3 μM GPR310, human platelets): completely attenuated
Tmax [11]: 1 h
level at time molar at 4 h [11]: 3500 nM
level at time molar at 14 h [11]: 10 nM
inhibition of ATP release, mouse PRP (mouse platelets [12]): inhibited
inhibition of platelet aggregation, mouse PRP (mouse platelets [12]): inhibited
inhibition of AYPGKF-induced Rap1-GTP signal (Rap1 [13]): significantly attenuated
inhibition of calcium flux (CXCR1/2) (IL-8 receptor CXCR1/2): did not inhibit
inhibition of calcium flux (CXCR4) (CXCR4): did not inhibit
clot retraction time vs vehicle (platelet-rich plasma): longer clot retraction times
inhibition of calcium flux (ADP receptors) (ADP receptors): did not inhibit
inhibition of collagen-mediated platelet aggregation (human platelets [14]): almost completely inhibited

SMILES: COc1cccc(CNc2ccc(S(=O)(=O)Nc3nc4ccccc4s3)cc2)c1O [ML355, reference compound]
inhibition of PAR1-mediated platelet aggregation (PAR1 [8]; 30 μmol/L ML355, 3 μmol/L SFLLRN): considerable inhibition
inhibition of PAR1-mediated platelet aggregation (PAR1 [8]; 30 μmol/L ML355, 10 μmol/L SFLLRN): but not 10 μmol/L SFLLRN
inhibition of PAR4-mediated platelet aggregation (PAR4 [15]): inhibition
inhibition of collagen-mediated platelet aggregation (human platelets [14]): to a similar extent

induction of cAMP-responsive element-luciferase reporter (GPR31 [1]; CHO-K1 cells expressing GPR31 and Cre-luciferase, 10 μM forskolin): 10 fold
SMILES: C=C[C@@]1(C)CC(=O)[C@]2(O)[C@@]3(C)[C@@H](O)CCC(C)(C)[C@@H]3[C@H](O)[C@H](OC(C)=O)[C@@]2(C)O1 [forskolin]
